Measurements taken from ChEMBL document CHEMBL1649109, “Antiparasitic activities and toxicities of individual enantiomers of the 8-aminoquinoline 8-[(4-amino-1-methylbutyl)amino]-6-methoxy-4-methyl-5-[3,4-dichlorophenoxy]quinoline succinate” (Antimicrob Agents Chemother, 2008).
Active and inactive are the calls of the source. The calls are words filed in the database; no cut-off is given here.

Tests used:
Canis familiaris [1] = test: Toxicity in Beagle dog assessed as increase in methemoglobin level at 6.4 mg/kg/day, po between 7 to 11 days; type: organism-based, Canis lupus familiaris; set-up: route oral; conditions: in vivo
Summary of the method: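 Beagle dogs, 8-9 months old, given drug as bulk powder in gelatin capsules orally on days 1-4, at 0.0116 mmol/kg/day as base. Daily clinical observation. Methemoglobin measured by co-oximetry from jugular or cephalic blood, predose on days 1, 2 and 4, then through day 29.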

Pneumocystis carinii [2] = test: Antimicrobial activity against Pneumocystis carinii infected BALB/c mouse at 2 mg/kg/day, po after 21 days administered 4 weeks postinfection by Giemsa staining method; type: functional, organism-based
Pneumocystis carinii [3] = test: Antimicrobial activity against Pneumocystis carinii infected BALB/c mouse at 2 mg/kg/day, po after 21 days administered 4 weeks postinfection by methenamine silver nitrate staining method; type: functional, organism-based
Canis familiaris [4] = test: Toxicity in Beagle dog assessed as increase in methemoglobin level at 5.3 mg/kg/day, po measured on day 5; type: organism-based, Canis lupus familiaris; set-up: route oral; conditions: in vivo
Summary of the method: (§1)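 Male beagles aged 8–9 months (n = 2) received oral primaquine diphosphate as bulk drug in gelatin capsules on days 1–4 (0.0116 mmol/kg/day as base), dosed by day-1 body weight. Jugular or cephalic blood was drawn before dosing on days 1, 2 and 4, then on days 5, 7, 9, 11, 15, 18, 21, 25 and 29. Methemoglobin was measured by co-oximeter absorbance at four wavelengths.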

Canis familiaris [5] = test: Toxicity in Beagle dog assessed as methemoglobin level at 5.3 mg/kg/day, po after 2 weeks; type: organism-based, Canis lupus familiaris; set-up: route oral; conditions: in vivo, 336 h; summary of the method: as §1
Leishmania donovani = test: Antileishmanial activity against Leishmania donovani HU3 infected in mouse; type: functional
Summary of the method: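 L. donovani HU3 amastigotes, 1 × 10^7 given IV to mice. From day 7 post-infection, dosed orally once daily for 5 days in 0.25% methylcellulose-10% ethanol; reference stibogluconate given SC. Mice killed at day 14 post-infection. Parasite burden counted on liver impression smears against untreated controls. ED50 from linear regression, with 95% confidence limits.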

SMILES: COc1cc(C)c2c(Oc3cccc(C(F)(F)F)c3)c(OC)cc(NC(C)CCCN)c2n1 (configuration not stated) [TAFENOQUINE]
- Activity (Canis familiaris [1]): Toxic

SMILES: COc1cc(NC(C)CCCN)c2ncccc2c1 (configuration not stated) [PRIMAQUINE]
- Activity (Pneumocystis carinii [2]): inactive
- Activity (Pneumocystis carinii [3]): inactive
- Activity (Canis familiaris [4]): Toxic
- Activity (Canis familiaris [5]): Non-toxic

SMILES: CCN(CC)CCCCCCNc1cc(OC)cc2c(C)ccnc12 [SITAMAQUINE]
- ED90 (Leishmania donovani): 4.14 mg/kg
- ED50 (Leishmania donovani; Leishmania donovani, HU3): 1.55 mg/kg
